According to ChEMBL document CHEMBL3576833, “Design and Synthesis of Acetylenyl Benzamide Derivatives as Novel Glucokinase Activators for the Treatment of T2DM” (ACS Med Chem Lett, 2015):
Active and inactive are the calls of the source. The rule behind the calls is not given here.

Key:
[1] = target: T1, Hexokinase-4 (Homo sapiens) (UniProt P35557); experiment: Activation of recombinant human pancreatic glucokinase using 10 mM glucose as substrate assessed as enzyme half maximal saturation concentration at 1 uM by G6PDH coupled assay
T1 sequence (whole entry): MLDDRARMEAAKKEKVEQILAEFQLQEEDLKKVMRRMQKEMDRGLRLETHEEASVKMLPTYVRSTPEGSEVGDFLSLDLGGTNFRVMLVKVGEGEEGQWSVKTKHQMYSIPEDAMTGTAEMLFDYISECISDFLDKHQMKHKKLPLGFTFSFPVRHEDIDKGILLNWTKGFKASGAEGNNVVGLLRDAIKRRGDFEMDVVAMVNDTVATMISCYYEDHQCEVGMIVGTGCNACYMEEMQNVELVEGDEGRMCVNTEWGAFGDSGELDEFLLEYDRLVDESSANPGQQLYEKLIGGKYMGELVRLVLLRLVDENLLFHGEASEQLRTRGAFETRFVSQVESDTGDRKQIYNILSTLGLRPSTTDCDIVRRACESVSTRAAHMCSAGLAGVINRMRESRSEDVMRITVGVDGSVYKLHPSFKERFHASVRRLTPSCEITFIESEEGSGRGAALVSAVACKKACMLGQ

[2] = target: T2, Hexokinase-4 (Rattus norvegicus) (UniProt P17712); experiment: Activation of glucokinase in rat primary hepatocytes assessed as increase in 5.6 mM 2-deoxy-D-[3H]-glucose uptake after 4 hrs by scintillation counting analysis relative to control; format: cell-based; settings: Hepatocyte
T2 sequence (whole entry): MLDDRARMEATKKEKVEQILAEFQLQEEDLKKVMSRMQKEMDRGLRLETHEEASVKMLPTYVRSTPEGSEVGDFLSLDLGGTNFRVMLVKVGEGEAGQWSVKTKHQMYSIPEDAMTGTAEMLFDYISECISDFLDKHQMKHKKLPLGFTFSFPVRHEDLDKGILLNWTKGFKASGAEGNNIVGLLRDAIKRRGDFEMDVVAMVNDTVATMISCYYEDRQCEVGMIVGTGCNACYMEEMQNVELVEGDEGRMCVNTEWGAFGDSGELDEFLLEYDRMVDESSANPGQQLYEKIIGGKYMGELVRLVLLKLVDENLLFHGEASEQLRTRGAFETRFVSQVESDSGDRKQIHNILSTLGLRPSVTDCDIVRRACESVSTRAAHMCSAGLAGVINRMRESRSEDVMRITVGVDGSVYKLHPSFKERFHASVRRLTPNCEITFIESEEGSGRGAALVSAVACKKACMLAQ
Summary of the method: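 Rat primary hepatocytes; uptake measured under glucose stimulation, with glucose raised from 0 mM to 5.6 mM; activity expressed as fold increase in glucose uptake.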

Mus musculus [3] = experiment: Antidiabetic activity in C57BL/6J mouse assessed as reduction of blood glucose level at 10 mg/kg, po after 60 mins by fasted glucose tolerance test; format: functional, organism-based
Summary of the method: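 Fasted glucose tolerance test in C57BL/6J mice. Animals were fasted and dosed orally, with no glucose challenge. Blood glucose was measured at 60 min.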

[4] = target: T3, Hexokinase-2 (Homo sapiens) (UniProt P52789); experiment: Effect on hexokinase-2 (unknown origin)
T3 sequence (whole entry): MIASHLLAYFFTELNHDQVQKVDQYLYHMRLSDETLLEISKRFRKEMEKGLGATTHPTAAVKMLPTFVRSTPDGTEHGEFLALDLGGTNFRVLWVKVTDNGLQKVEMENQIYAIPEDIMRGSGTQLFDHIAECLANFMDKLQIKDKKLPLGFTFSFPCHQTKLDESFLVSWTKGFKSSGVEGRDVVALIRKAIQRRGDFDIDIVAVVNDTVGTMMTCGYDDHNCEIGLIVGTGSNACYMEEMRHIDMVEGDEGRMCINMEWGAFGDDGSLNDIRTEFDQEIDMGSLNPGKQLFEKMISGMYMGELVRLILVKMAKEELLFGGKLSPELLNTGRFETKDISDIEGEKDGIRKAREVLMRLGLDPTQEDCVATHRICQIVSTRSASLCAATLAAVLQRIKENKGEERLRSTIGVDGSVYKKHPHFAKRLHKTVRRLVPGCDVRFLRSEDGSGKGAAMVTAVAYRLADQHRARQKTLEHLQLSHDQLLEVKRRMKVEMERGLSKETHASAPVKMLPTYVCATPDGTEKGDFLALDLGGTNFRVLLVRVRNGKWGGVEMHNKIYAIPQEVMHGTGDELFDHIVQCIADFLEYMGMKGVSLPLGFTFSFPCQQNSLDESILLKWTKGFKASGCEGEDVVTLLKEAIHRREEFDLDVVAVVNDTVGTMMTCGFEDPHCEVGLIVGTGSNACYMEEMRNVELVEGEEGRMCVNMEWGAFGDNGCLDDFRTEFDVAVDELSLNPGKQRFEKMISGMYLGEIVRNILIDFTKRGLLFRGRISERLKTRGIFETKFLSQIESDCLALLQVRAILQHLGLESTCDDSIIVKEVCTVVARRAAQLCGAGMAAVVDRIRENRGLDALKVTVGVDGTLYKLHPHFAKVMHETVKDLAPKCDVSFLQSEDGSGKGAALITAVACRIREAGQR

[5] = target: T2, Hexokinase-4 (Rattus norvegicus); experiment: Activation of glucokinase in 0 to 5.6 mM glucose-stimulated Sprague-Dawley rat pancreatic islets assessed as increase in insulin secretion after 1 hr by ELISA relative to control
Mus musculus [6] = experiment: Antidiabetic activity in po dosed C57BL/6J mouse assessed as blood glucose lowering effect administered 30 mins prior to glucose challenge measured over 180 mins by OGTT; format: functional, organism-based
Summary of the method: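 Oral glucose tolerance test in C57BL/6J mice with oral dosing. Blood glucose was followed after the glucose challenge, and the result was expressed as the % reduction in blood glucose AUC.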

[7] = target: T4, Hexokinase-1 (Homo sapiens) (UniProt P19367); experiment: Effect on hexokinase-1 (unknown origin)
T4 sequence (whole entry): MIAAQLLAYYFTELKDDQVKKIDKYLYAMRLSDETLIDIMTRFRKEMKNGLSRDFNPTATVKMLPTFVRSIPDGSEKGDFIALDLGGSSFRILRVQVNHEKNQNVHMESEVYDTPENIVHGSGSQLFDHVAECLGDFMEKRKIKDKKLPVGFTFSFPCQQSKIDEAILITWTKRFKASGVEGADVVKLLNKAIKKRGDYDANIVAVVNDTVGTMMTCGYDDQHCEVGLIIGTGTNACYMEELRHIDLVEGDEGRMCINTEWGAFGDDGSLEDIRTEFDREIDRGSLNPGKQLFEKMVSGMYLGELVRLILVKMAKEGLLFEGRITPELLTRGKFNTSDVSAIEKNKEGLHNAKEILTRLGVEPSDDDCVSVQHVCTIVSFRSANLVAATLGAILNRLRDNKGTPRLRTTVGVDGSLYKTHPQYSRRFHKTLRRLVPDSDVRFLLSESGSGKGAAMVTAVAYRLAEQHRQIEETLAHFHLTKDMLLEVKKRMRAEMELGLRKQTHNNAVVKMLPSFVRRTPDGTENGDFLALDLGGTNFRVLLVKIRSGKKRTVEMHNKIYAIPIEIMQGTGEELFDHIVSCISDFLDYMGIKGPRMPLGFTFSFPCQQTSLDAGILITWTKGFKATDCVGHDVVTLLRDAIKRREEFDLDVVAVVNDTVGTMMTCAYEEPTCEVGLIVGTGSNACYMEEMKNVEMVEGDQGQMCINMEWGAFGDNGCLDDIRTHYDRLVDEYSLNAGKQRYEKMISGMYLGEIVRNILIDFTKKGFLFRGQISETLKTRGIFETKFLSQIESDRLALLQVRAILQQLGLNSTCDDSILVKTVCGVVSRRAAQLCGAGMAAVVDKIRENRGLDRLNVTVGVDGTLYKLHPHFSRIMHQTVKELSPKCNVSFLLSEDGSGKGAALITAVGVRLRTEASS

Structure (SMILES)	Activity [1]	fold change (FC) [2]	other results
COC[C@H](C)Oc1cc(C#Cc2cccc(NCCN3CCOCC3)c2)cc(C(=O)Nc2ccn(C)n2)c1	0.55 mM	2.62	–
COCCNc1cccc(C#Cc2cc(O[C@@H](C)COC)cc(C(=O)Nc3ccn(C)n3)c2)c1	1.23 mM	2.18	–
COC[C@H](C)Oc1cc(C#Cc2cccc(OCCN3CCCCC3)c2)cc(C(=O)Nc2ccn(C)n2)c1	2.25 mM	2.36	–
COC[C@H](C)Oc1cc(C#Cc2cccc(N(C)C)c2)cc(C(=O)Nc2ccn(C)n2)c1	0.76 mM	2.43	–
COC[C@H](C)Oc1cc(C#Cc2cccc(NCCN(C)C)c2)cc(C(=O)Nc2ccn(C)n2)c1	0.17 mM	2.03	–
COC[C@H](C)Oc1cc(C#Cc2cccc(OCCN3CCCC3)c2)cc(C(=O)Nc2ccn(C)n2)c1	0.73 mM	2.43	–
COC[C@H](C)Oc1cc(C#CCN(C)C)cc(C(=O)Nc2ccn(C)n2)c1	5.51 mM	1.31	–
COC[C@H](C)Oc1cc(C#Cc2cccc(NCCN3CCCCC3)c2)cc(C(=O)Nc2ccn(C)n2)c1	0.61 mM	2.79	–
COC[C@H](C)Oc1cc(C#Cc2cccc(OCCN3CCOCC3)c2)cc(C(=O)Nc2ccn(C)n2)c1	0.35 mM	1.89	–
COC[C@H](C)Oc1cc(Oc2cnc(C(=O)N3CCC3)cn2)cc(C(=O)Nc2cnc(C)cn2)c1	–	–	Activity (Mus musculus [3]): Active
COC[C@H](C)Oc1cc(C#CCOC2CCCCO2)cc(C(=O)Nc2ccn(C)n2)c1 (stereo partly specified)	0.55 mM	2.5	–
COC[C@H](C)Oc1cc(C#Cc2cccc(N)c2)cc(C(=O)Nc2ccn(C)n2)c1	0.84 mM	2.16	Activity [4]: inactive; fold change (FC) [5]: 2.13; Activity (Mus musculus [6]): Dose-dependent effect; Activity [7]: inactive
COC[C@H](C)Oc1cc(C#Cc2ccccc2OC)cc(C(=O)Nc2ccn(C)n2)c1	0.73 mM	2.64	–
COC[C@H](C)Oc1cc(C#CCNc2ncccn2)cc(C(=O)Nc2ccn(C)n2)c1	3.88 mM	2.37	–
COCC#Cc1cc(O[C@@H](C)COC)cc(C(=O)Nc2ccn(C)n2)c1	4.04 mM	1.71	–
COC[C@H](C)Oc1cc(C#Cc2ccc3[nH]ccc3c2)cc(C(=O)Nc2ccn(C)n2)c1	0.46 mM	1.99	–
COC[C@H](C)Oc1cc(C#Cc2cccc(OC(C)C)c2)cc(C(=O)Nc2ccn(C)n2)c1	1.84 mM	2.03	–
COC[C@H](C)Oc1cc(C#Cc2ccc(N)cc2)cc(C(=O)Nc2ccn(C)n2)c1	0.73 mM	2.05	–
COC[C@H](C)Oc1cc(C#Cc2cccc(O)c2)cc(C(=O)Nc2ccn(C)n2)c1	1.37 mM	1.57	–
COC[C@H](C)Oc1cc(C#Cc2cccc(NCCN3CCCC3)c2)cc(C(=O)Nc2ccn(C)n2)c1	0.51 mM	2.83	–
COC[C@H](C)Oc1cc(C#Cc2cccc(OCC#N)c2)cc(C(=O)Nc2ccn(C)n2)c1	0.95 mM	1.75	–
COC[C@H](C)Oc1cc(C#Cc2ccc3c(c2)OCO3)cc(C(=O)Nc2ccn(C)n2)c1	2.13 mM	2.64	–
CCN(CC)c1cccc(C#Cc2cc(O[C@@H](C)COC)cc(C(=O)Nc3ccn(C)n3)c2)c1	2.01 mM	1.91	–
COC[C@H](C)Oc1cc(C#Cc2cccc(NCCn3ccnc3C)c2)cc(C(=O)Nc2ccn(C)n2)c1	0.9 mM	2.36	–
